Experimental data: ChEMBL document CHEMBL5257157, “Biological evaluation of novel amidino substituted coumarin-benzazole hybrids as promising therapeutic agents” (RSC Med Chem, 2023)

Key:
Influenza A virus [1] = test: Antiviral activity against influenza virus H1N1 infected in dog MDCK cells assessed as inhibition of virus-induced cytopathogenic effect incubated for 3 to 7 days by MTS assay; format: functional, organism-based
Influenza B virus = test: Antiviral activity against influenza B virus infected in dog MDCK cells assessed as inhibition of virus-induced cytopathogenic effect incubated for 3 to 7 days by MTS assay; format: functional, organism-based
[2] = Cytotoxicity against dog MDCK cells assessed as inhibition of cell growth incubated for 72 hrs by CellTiter96 Aqueous One Solution cell proliferation assay; format: toxicity, cell-based, Canis lupus familiaris
Influenza A virus [3] = test: Antiviral activity against influenza virus H3N2 infected in dog MDCK cells assessed as inhibition of virus-induced cytopathogenic effect incubated for 3 to 7 days by MTS assay; format: functional, organism-based
CAPAN-1 = test: Antiproliferative activity against human CAPAN-1 cells assessed as inhibition of cell growth incubated for 72 hrs by CellTiter96 Aqueous One Solution cell proliferation assay; format: functional, cell-based; details: CAPAN-1, 72 h
Zika virus = test: Antiviral activity against Zika virus Mr776 infected in human Huh-7 cells assessed as inhibition of virus-induced cytopathogenic effect incubated for 3 to 7 days by MTS assay; format: functional, organism-based; details: Mr776, Huh-7
[4] = Antioxidant activity assessed as DPPH radical scavenging activity incubated for 5 mins by absorbance based microplate reader analysis; format: functional
Outline: (§1)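 Pure compounds tested in three colorimetric antioxidant assays, each run alongside the reference BHT. […] ABTS: direct reaction with ABTS•+ radical cation, reported as IC50. DPPH: scavenging of the stable DPPH radical by proton or electron donation, reported as IC50. FRAP: reducing power, expressed as mmolFe2+/mmolC.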

[5] = Antioxidant activity assessed as reduction of Fe3+ complex to Fe2+ analogue by measuring mmolFe2+/mmolc by FRAP assay; format: functional; outline: as §1
[6] = system: Respiratory syncytial virus; test: Antiviral activity against RSV infected in human HEL 299 cells assessed as inhibition of virus-induced cytopathogenic effect incubated for 3 to 7 days by MTS assay; format: functional, organism-based
Huh-7 = test: Cytotoxicity against human Huh-7 cells assessed as inhibition of cell growth incubated for 72 hrs by CellTiter96 Aqueous One Solution cell proliferation assay; format: functional
[7] = Antiviral activity against HCoV-NL63 infected in human Huh-7 cells assessed as inhibition of virus-induced cytopathogenic effect incubated for 3 to 7 days by MTS assay; format: functional, cell-based; details: Human coronavirus NL63, Huh-7
HL-60 = test: Antiproliferative activity against human HL-60 cells assessed as inhibition of cell growth incubated for 72 hrs by CellTiter96 Aqueous One Solution cell proliferation assay; format: functional, cell-based; details: HL-60, 72 h
Z-138 = test: Antiproliferative activity against human Z138 cells assessed as inhibition of cell growth incubated for 72 hrs by CellTiter96 Aqueous One Solution cell proliferation assay; format: functional, cell-based; details: Z-138, 72 h
Yellow fever virus = test: Antiviral activity against Yellow fever virus 17D infected in human Huh-7 cells assessed as inhibition of virus-induced cytopathogenic effect incubated for 3 to 7 days by MTS assay; format: functional, organism-based
LN-229 = test: Antiproliferative activity against human LN-229 cells assessed as inhibition of cell growth incubated for 72 hrs by CellTiter96 Aqueous One Solution cell proliferation assay; format: functional, cell-based; details: LN-229, 72 h
[8] = Antioxidant activity assessed as ABTS radical scavenging activity incubated for 5 mins by absorbance based microplate reader analysis; format: functional; outline: as §1
Human alphaherpesvirus 1 = test: Antiviral activity against HSV-1 KOS infected in human HEL 299 cells assessed as inhibition of virus-induced cytopathogenic effect incubated for 3 to 7 days by MTS assay; format: functional, organism-based; details: Human alphaherpesvirus 1, KOS
[9] = Cytotoxicity against human HEL 299 cells assessed as inhibition of cell growth incubated for 72 hrs by CellTiter96 Aqueous One Solution cell proliferation assay; format: toxicity, cell-based
Human coronavirus 229E = test: Antiviral activity against HCoV-229E infected in human HEL 299 cells assessed as inhibition of virus-induced cytopathogenic effect incubated for 3 to 7 days by MTS assay; format: functional, organism-based
[10] = Antiproliferative activity against human DND41 cells assessed as inhibition of cell growth incubated for 72 hrs by CellTiter96 Aqueous One Solution cell proliferation assay; format: functional, cell-based; details: DND41, 72 h
K562 = test: Antiproliferative activity against human K562 cells assessed as inhibition of cell growth incubated for 72 hrs by CellTiter96 Aqueous One Solution cell proliferation assay; format: functional, cell-based; details: K562, 72 h
NCI-H460 = test: Antiproliferative activity against human NCI-H460 cells assessed as inhibition of cell growth incubated for 72 hrs by CellTiter96 Aqueous One Solution cell proliferation assay; format: functional, cell-based; details: NCI-H460, 72 h
Sindbis virus = test: Antiviral activity against Sindbis virus infected in human Huh-7 cells assessed as inhibition of virus-induced cytopathogenic effect incubated for 3 to 7 days by MTS assay; format: functional, organism-based
Human coronavirus OC43 = test: Antiviral activity against HCoV-OC43 infected in human HEL 299 cells assessed as inhibition of virus-induced cytopathogenic effect incubated for 3 to 7 days by MTS assay; format: functional, organism-based; details: Betacoronavirus 1, HEL 299
CCRF-CEM = test: Antiproliferative activity against human CEM cells assessed as inhibition of cell growth; format: functional, cell-based

| Structure (SMILES) | EC50 (Influenza A virus [1]) [µM] | EC50 (Influenza B virus) [µM] | CC50 at 72 h [2] [µM] | EC50 (Influenza A virus [3]) [µM] | IC50 (CAPAN-1) [µM] | EC50 (Zika virus) [µM] | Activity [5] [mmol/mmol] | EC50 [6] [µM] | CC50 (Huh-7) [µM] | EC50 [7] [µM] | IC50 (HL-60) [µM] | IC50 (Z-138) [µM] | EC50 (Yellow fever virus) [µM] | IC50 (LN-229) [µM] | IC50 [8] [µM] | EC50 (Human alphaherpesvirus 1) [µM] | CC50 at 72 h [9] [µM] | EC50 (Human coronavirus 229E) [µM] | IC50 [10] [µM] | IC50 (K562) [µM] | also measured |
| --- | --- | --- | --- | --- | --- | --- | --- | --- | --- | --- | --- | --- | --- | --- | --- | --- | --- | --- | --- | --- | --- |
| CC(=O)N[C@H]1[C@H]([C@H](O)[C@H](O)CO)OC(C(=O)O)=C[C@@H]1NC(=N)N [ZANAMIVIR] | 0.1 | 0.05 | > 100 | 16.8 | – | – | – | – | – | – | – | – | – | – | – | – | – | – | – | – | – |
| O=c1oc2ccccc2c(Cl)c1-c1nc2cc(C3=NCCN3)ccc2[nH]1 | > 100 | > 100 | 92.1 | > 100 | 99.3 | > 100 | 35.1 | > 100 | 85 | > 100 | 55.7 | 50.5 | > 100 | > 100 | 370 | > 100 | 99.5 | > 100 | 36.5 | > 100 | IC50 [4]: 440 µM; IC50 (NCI-H460): > 100 µM; EC50 (Sindbis virus): > 100 µM; EC50 (Human coronavirus OC43): > 100 µM |
| CCN(CC)c1ccc2cc(-c3nc4ccc(C5=NCCN5)cc4s3)c(=O)oc2c1 | > 100 | > 100 | 64.2 | > 100 | 80.6 | > 100 | 2.84 | > 100 | 54.2 | > 100 | > 100 | 11.3 | > 100 | > 100 | 2190 | 47.9 | > 100 | > 100 | 10.2 | 65.5 | IC50 (NCI-H460): > 100 µM; EC50 (Sindbis virus): > 100 µM; EC50 (Human coronavirus OC43): 69.7 µM |
| Cc1ccc2oc(=O)c(-c3nc4cc(C5=NCCN5)ccc4[nH]3)c(Cl)c2c1 | > 100 | > 100 | 10 | > 100 | 10.2 | > 100 | 47.1 | > 100 | < 0.8 | > 100 | 21.5 | 6.4 | > 100 | 9.1 | 350 | > 100 | 77 | > 100 | 5.8 | 9.9 | IC50 [4]: 190 µM; IC50 (NCI-H460): 31.7 µM; EC50 (Sindbis virus): > 100 µM; EC50 (Human coronavirus OC43): > 100 µM |
| CCN(CC)c1ccc2cc(-c3nc4ccccc4[nH]3)c(=N)oc2c1 | – | – | – | – | – | – | – | – | – | – | – | – | – | – | – | – | – | – | – | – | IC50 (CCRF-CEM): 0.059 µM |
| O=c1oc2ccccc2c(Cl)c1-c1nc2cc(C3=NCCCN3)ccc2[nH]1 | > 100 | > 100 | 81.7 | > 100 | 69.2 | > 100 | 38.3 | > 100 | 61.7 | > 100 | 53.5 | 44.5 | > 100 | > 100 | 290 | > 100 | 87.4 | > 100 | 19.1 | > 100 | IC50 [4]: 70 µM; IC50 (NCI-H460): > 100 µM; EC50 (Sindbis virus): > 100 µM; EC50 (Human coronavirus OC43): > 100 µM |
| CC(N)C12CC3CC(CC(C3)C1)C2 (configuration not stated) [RIMANTADINE] | 5 | > 100 | > 100 | 0.05 | – | – | – | – | – | – | – | – | – | – | – | – | – | – | – | – | – |
| O=c1oc2ccc(Br)cc2c(Cl)c1-c1nc2cc(C3=NCCCN3)ccc2[nH]1 | 43.8 | 9 | > 100 | 51 | 54.2 | 9.4 | 95.1 | 73.5 | > 100 | > 100 | > 100 | 52.1 | 11.2 | > 100 | 360 | > 100 | > 100 | > 100 | 49.2 | 59.5 | IC50 [4]: 110 µM; IC50 (NCI-H460): > 100 µM; EC50 (Sindbis virus): 59 µM; EC50 (Human coronavirus OC43): 78 µM |
| CCN(CC)c1ccc2cc(-c3nc4cc(C5=NCCCN5)ccc4[nH]3)c(=O)oc2c1 | > 100 | > 100 | 43.4 | > 100 | 66.7 | 77.7 | 28.8 | 73.3 | > 100 | > 100 | 63.8 | 67.3 | 72.6 | 97 | 110 | > 100 | > 100 | > 100 | 10.8 | 63.5 | IC50 [4]: 610 µM; IC50 (NCI-H460): > 100 µM; EC50 (Sindbis virus): > 100 µM; EC50 (Human coronavirus OC43): > 100 µM |
